High-throughput results from PubChem BioAssay.
Rows were chosen to be rich in hits. Some 1.3% of all compounds tested hit in one or more screens of this group.
H9c2 TAG inh = triacylglycerol accumulation inhibition | H9c2 cells, Nile Red lipid (TAG) fluorescence; cells loaded with 200 µM oleic acid | inhibition, % at 12.5 µM | 230,000 compounds, 0.66% hits | AID 651582;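 active means pattern-corrected inhibition of lipid staining of at least 50% with the nuclear-stain viability signal not falling by more than 50%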
HGIII-sPLA2 inh = Blocks human group III sPLA2 activity; Q9NZ20; QFRET BODIPY PC-A2 liposome hydrolysis, fluorescence; inhibition, % at 12.2 µM; 370,000 compounds, 0.56% hits; AID 743126;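 active means inhibition above mean plus 3 SD of compounds lying within the high and low control bounds, cut at about 19% in these data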
Target sequence (Q9NZ20 whole entry, looked up): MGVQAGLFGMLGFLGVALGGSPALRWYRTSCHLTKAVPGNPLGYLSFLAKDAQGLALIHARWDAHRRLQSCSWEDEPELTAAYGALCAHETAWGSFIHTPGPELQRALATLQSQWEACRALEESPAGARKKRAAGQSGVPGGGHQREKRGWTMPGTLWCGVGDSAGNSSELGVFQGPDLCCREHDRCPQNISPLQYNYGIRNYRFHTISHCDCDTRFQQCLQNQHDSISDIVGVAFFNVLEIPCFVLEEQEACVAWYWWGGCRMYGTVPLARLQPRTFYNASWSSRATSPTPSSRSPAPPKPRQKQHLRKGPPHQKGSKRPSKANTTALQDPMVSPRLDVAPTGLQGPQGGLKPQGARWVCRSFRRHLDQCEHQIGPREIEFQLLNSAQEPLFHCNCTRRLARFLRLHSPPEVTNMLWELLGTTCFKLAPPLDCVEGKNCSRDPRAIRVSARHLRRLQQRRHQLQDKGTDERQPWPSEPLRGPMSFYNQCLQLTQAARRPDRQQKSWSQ
Efflux pump inh = inhibitors of Candida antifungal efflux pumps expressed in yeast; 330,000 compounds, 0.44% hits; inhibition, % at 10 µM; S. cerevisiae Candida pump triplex, Nile Red efflux;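 active means plate passing quality check with inhibition over a set limit, or well fluorescence over plate mean plus 4 SD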;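 further: Nile Red retained in pooled yeast measured as flow cytometry median fluorescence; higher means more Nile Red kept so more efflux inhibition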
MT1-MMP act inh = inhibitors of human MT1-MMP activation; P50281; HT1080 RFP-PRO-GFP cells, GFP/RFP ratio fluorescence, overnight; percent of plate control window, DMSO zero; GFP/RFP ratio change, % at 20 µM; 360,000 compounds, 0.061% hits; AID 651647;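 active means GFP/RFP ratio change of at least 30% with cell ATP level not reduced by more than half and red fluorescence within 50% of control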
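Assay system: HT1080 RFP-PRO-GFP cells. Benchmarks: DMSO vehicle wells and RFP-L50D-GFP reporter cell wells. Times: overnight cell settling, then overnight compound exposure, 37 °C, 5% CO2. Compound: 20 µM single dose, 1% DMSO. Read-out basis: GFP/RFP fluorescence ratio.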
sPLA2 confirm = human GIII-sPLA2 inhibition, confirmation. shares compounds with HGIII-sPLA2 inh. recombinant hGIII-sPLA2, BODIPY PC-A2 QFRET fluorescence. inhibition, % at 12.2 µM. 2,000 compounds, 34% hits. AID 743280;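 active means mean inhibition across triplicates above the hit cutoff set in the earlier primary screen, cut at about 19% in these data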
535nm interf = optically interferes with 535nm fluorescence in sPLA2 counter-screen. shares compounds with HGIII-sPLA2 inh. BODIPY FL product fluorescence interference, QFRET. AID 743282. 2,000 compounds, 8.5% hits. inhibition, % at 12.2 µM;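 active means average inhibition above the solvent-only control mean plus 3 SD, cut at about 6% in these data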
535nm interf DR = counter-screen for HGIII-sPLA2 inhibitors: 535nm fluorescence interference, dose response; shares compounds with HGIII-sPLA2 inh; BODIPY FL product fluorescence interference, cell-free; IC50, µM; 240 tested, under 10 active; AID 743455;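 active means IC50 at or below 10 µM; inactive means IC50 above 10 µM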
Of the large screens only hits and unclear results are named; the others gave an inactive call (follow-up assays come after a bar, where shown).

Cc1cc(OCC(=O)Nc2nnc(C3CC3)s2)ccc1C(C)C	none
O=C(O)c1cccc(NC(=O)c2cccc(S(=O)(=O)N3CCc4ccccc4C3)c2)c1	none
Cc1ccc(/C=C/S(=O)(=O)NCCC(=O)NCc2ccccc2F)cc1	none
O=C(Nc1nnc([C@@H]2C[C@H](O)[C@@H](CO)O2)s1)c1ccccc1Cl	HGIII-sPLA2 inh 20 (no result: Efflux pump inh) | sPLA2 confirm inactive | 535nm interf inactive
CCN1CCN(C(=O)/C(C#N)=C/c2ccc(OC(F)F)cc2)CC1	none
CSC(=Nc1ccccc1)C(C#N)c1nc2ccccc2[nH]1 (configuration not stated)	none
CC(C)c1nc2c(c(=O)c3ccccc3n2C)c(=O)n1-c1ccc(F)cc1	HGIII-sPLA2 inh 24 (no result: H9c2 TAG inh) | sPLA2 confirm inactive | 535nm interf inactive
O=C(c1nc2ccccn2c1CN1CCCC(OCc2ccccc2)C1)N1CCCC1 (configuration not stated)	none
Cc1ccccc1C(=O)NNC(=O)c1cc(N)cc([N+](=O)[O-])c1	none
CCC[C@H]1[C@@H](NC(=O)NCC)CC[C@@]23CCCN2C(=O)CCC[C@@H]13	none (no result: H9c2 TAG inh, Efflux pump inh, MT1-MMP act inh)
COc1cc([N+](=O)[O-])c(C(=O)N2CCOCC2)c([N+](=O)[O-])c1	HGIII-sPLA2 inh 20 (no result: H9c2 TAG inh) | sPLA2 confirm inactive | 535nm interf inactive
Cc1nc(SCC(=O)N2CCOCC2)c2c(=O)n(C)c(=O)n(C)c2n1	HGIII-sPLA2 inh 21 | sPLA2 confirm inactive | 535nm interf inactive
N#Cc1c(SCC(N)=O)nsc1SCc1ccccc1Cl	none
O=C(COC(=O)COc1ccc(Cl)cc1Br)NC1CCCC1	none (no result: Efflux pump inh)
Cc1ccc(S(=O)(=O)N2CCCC2)cc1C(=O)NCc1ccccc1CN1CCCC1	none
C/C(=N/NC(=O)c1ccc2c(c1)OCCO2)c1ccc([N+](=O)[O-])cc1	HGIII-sPLA2 inh 23 | sPLA2 confirm inactive | 535nm interf inactive
Cc1ccc(S(=O)(=O)NNC(=O)c2sc(=S)n(C)c2C)cc1	HGIII-sPLA2 inh 23 (no result: H9c2 TAG inh) | sPLA2 confirm inactive | 535nm interf inactive
O=C1CC/C=C\C[C@@H](CC(=O)N(CCO)Cc2ccccc2)C(=O)N[C@H](Cc2c[nH]c3ccccc23)CO1	none
COc1cc(OC)cc(C(=O)NCc2ccc3c(c2)cc(C)n3C)c1	none
O=C(Nc1cccc(F)c1)OCCN1CCCC12CCC(c1ccccc1)CC2 (configuration not stated)	none (no result: H9c2 TAG inh, Efflux pump inh, MT1-MMP act inh)
CCCCc1ccc(NC(=S)N2CCCC2)cc1	HGIII-sPLA2 inh 20 | sPLA2 confirm inactive | 535nm interf inactive
O=C(Nc1ccc(COc2ccccc2)cc1)Oc1ccccc1N1CCOCC1	HGIII-sPLA2 inh 25 | sPLA2 confirm inactive | 535nm interf inactive
CCOc1ccccc1NC(=O)C(OC(=O)c1ccccc1O)c1ccccc1 (configuration not stated)	HGIII-sPLA2 inh 22 (no result: H9c2 TAG inh) | sPLA2 confirm inactive | 535nm interf inactive
CN(C)C(=O)CCc1ccc2c3c([nH]c2c1)[C@]1(C)[C@@H](C(=O)N2CCOCC2)C[C@H](CC(=O)NCCCn2ccnc2)C(=O)N1CC3	none
CCC(C)c1ccccc1OCCOCCN1CCCC1 (configuration not stated)	HGIII-sPLA2 inh 20 (no result: H9c2 TAG inh) | sPLA2 confirm inactive | 535nm interf inactive
O=C(NNc1nc2cc3c(cc2s1)OCO3)c1ccc(F)cc1	HGIII-sPLA2 inh 23 | sPLA2 confirm 38 | 535nm interf inactive | 535nm interf DR inactive
CCN1C(=NCCc2ccc(Br)cc2)N[C@@H](c2ccccc2)[C@H](C(=O)OC)[C@H]1C	none
COc1ccc(-c2csc(NC(=O)CCN3C(=O)C4CC=CCC4C3=O)n2)cc1OC (configuration not stated)	none
Oc1cccc2ccc(/C=C/c3ccccc3Br)nc12	HGIII-sPLA2 inh 26 (no result: H9c2 TAG inh) | sPLA2 confirm inactive | 535nm interf inactive
CCC(C)(C)c1ccc(Oc2cccc(C(=O)O)c2)cc1	none (no result: H9c2 TAG inh)
CC(=O)c1cc(-c2ccccc2)n(CC(=O)NCc2ccc(F)cc2)c1C	none (no result: H9c2 TAG inh, Efflux pump inh, MT1-MMP act inh)
CCOC(=O)[C@H]1[C@H]2COc3cc(OC)ccc3[C@@H]2N2C(=O)c3cc(OC)c(OC)cc3NC(=O)[C@@]12C	HGIII-sPLA2 inh 22 (no result: Efflux pump inh) | sPLA2 confirm inactive | 535nm interf inactive
CCCCn1c(N)c(N(CCOC)C(=O)C2CCN(S(=O)(=O)c3ccc(C)cc3)CC2)c(=O)[nH]c1=O	HGIII-sPLA2 inh 22 | sPLA2 confirm inactive | 535nm interf inactive
Cc1ccccc1OCCCN1C(=O)C(=O)c2cccc(C)c21	HGIII-sPLA2 inh 28 | sPLA2 confirm 38 | 535nm interf inactive | 535nm interf DR inactive
Fc1ccc2nc(Nc3nc4cc5c(cc4s3)OCCO5)sc2c1	HGIII-sPLA2 inh 24 (no result: H9c2 TAG inh) | sPLA2 confirm inactive | 535nm interf 6.5
c1ccc(-c2cccc(CNc3nc(-c4ccccn4)nnc3-c3ccccc3)c2)cc1	HGIII-sPLA2 inh 25 (no result: H9c2 TAG inh, Efflux pump inh, MT1-MMP act inh) | sPLA2 confirm inactive | 535nm interf inactive
C[C@H](CO)N1C[C@H](C)[C@@H](CN(C)S(=O)(=O)c2cn(C)cn2)Oc2ccc(NC(=O)C3CCCCC3)cc2C1=O	HGIII-sPLA2 inh 21 | sPLA2 confirm inactive | 535nm interf inactive
O=C(CNC(=S)N(Cc1ccccc1)Cc1cccnc1)NC1CCCC1	HGIII-sPLA2 inh 23 (no result: H9c2 TAG inh) | sPLA2 confirm inactive | 535nm interf inactive
CCC(C)c1ccccc1OCCCCN1CCCC1 (configuration not stated)	none (no result: H9c2 TAG inh)
N#CC(C#N)=c1ccc2c(c1)NC1(CCCCC1)N=2	HGIII-sPLA2 inh 38 | sPLA2 confirm 61 | 535nm interf 18
CC(=O)OCC1OC(n2cc(F)c(=O)[nH]c2=O)C(OC(C)=O)C1OC(C)=O (configuration not stated)	HGIII-sPLA2 inh 19 | sPLA2 confirm inactive | 535nm interf inactive
CCn1c(-c2ccc3ncccc3c2)n[nH]c1=S	none (no result: H9c2 TAG inh)
Cc1cc(C(=O)c2ccc(Cl)cc2)c(NC(=O)CCl)s1	HGIII-sPLA2 inh 19 (no result: H9c2 TAG inh) | sPLA2 confirm inactive | 535nm interf inactive
COC(=O)[C@]12C[C@H](CC(=O)NCCCCc3ccccc3)C(=O)N(Cc3ccc(Cl)cc3Cl)C1=C[C@H](C(C)(C)C)O[C@@H]2C	none (no result: H9c2 TAG inh, Efflux pump inh, MT1-MMP act inh)
CNC(=S)/N=C(\Nc1ccc(C)cc1)c1ccccc1	HGIII-sPLA2 inh 21 | sPLA2 confirm inactive | 535nm interf inactive
N#CC(C(=S)Nc1ccccc1)c1nc2ccccc2[nH]1 (configuration not stated)	HGIII-sPLA2 inh 28 | sPLA2 confirm inactive | 535nm interf 7.4
COc1ccc2nc(NC(=O)Cc3cccs3)sc2c1	none
Cc1cccc2sc(NNC(=O)C3COc4ccccc4O3)nc12 (configuration not stated)	none
CC1CC2(CCCC2)Nc2ccc(F)cc21 (configuration not stated)	none (no result: H9c2 TAG inh)
NCCNc1ccc(C(=O)N2c3ccccc3Sc3ccccc32)cc1[N+](=O)[O-]	HGIII-sPLA2 inh 20 | sPLA2 confirm 24 | 535nm interf inactive
COc1cc(Sc2ccc(C)cc2)c(OC)cc1N	HGIII-sPLA2 inh 22 (no result: H9c2 TAG inh) | sPLA2 confirm 38 | 535nm interf 9.1
